Reference: ChEMBL document CHEMBL1127520, “N-omega-fluoroalkyl analogs of (1R)-2 beta-carbomethoxy-3 beta-(4-iodophenyl)-tropane (beta-CIT): radiotracers for positron emission tomography and single photon emission computed tomography imaging of dopamine transporters” (J Med Chem, 1994)

Experiments:
[1] = system: Rattus norvegicus; test: The compound was evaluated for its behavioral activity i.e., locomotor arousal in rat for a dose of 1 mg/kg in time interval of 1 hour; assay type: functional
In short: (§1)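 Adult male Sprague-Dawley rats (150-200 g), 3-7 per group, given agent ip in saline containing DMSO; vehicle controls received saline/DMSO. Locomotion counted in an electronic activity monitor, reported as mean ± SEM counts/hour for 0-1, 1-2 and 2-3 h. Comparison by ANOVA, then post-hoc t tests against vehicle.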

[2] = system: Rattus norvegicus; test: The compound was evaluated for its behavioral activity i.e., locomotor arousal in rat for a dose of 1 mg/kg in time interval of 2 hours; assay type: functional; in short: as §1
[3] = system: Rattus norvegicus; test: The compound was evaluated for its behavioral activity i.e., locomotor arousal in rat for a dose of 1 mg/kg in time interval of 3 hours; assay type: functional; in short: as §1
[4] = molecular target: Sodium-dependent dopamine transporter (Rattus norvegicus, UniProt P23977); test: Binding affinity for dopamine transporters in rat brain tissue.; assay type: tissue-based
Sodium-dependent dopamine transporter, sequence (P23977 whole entry): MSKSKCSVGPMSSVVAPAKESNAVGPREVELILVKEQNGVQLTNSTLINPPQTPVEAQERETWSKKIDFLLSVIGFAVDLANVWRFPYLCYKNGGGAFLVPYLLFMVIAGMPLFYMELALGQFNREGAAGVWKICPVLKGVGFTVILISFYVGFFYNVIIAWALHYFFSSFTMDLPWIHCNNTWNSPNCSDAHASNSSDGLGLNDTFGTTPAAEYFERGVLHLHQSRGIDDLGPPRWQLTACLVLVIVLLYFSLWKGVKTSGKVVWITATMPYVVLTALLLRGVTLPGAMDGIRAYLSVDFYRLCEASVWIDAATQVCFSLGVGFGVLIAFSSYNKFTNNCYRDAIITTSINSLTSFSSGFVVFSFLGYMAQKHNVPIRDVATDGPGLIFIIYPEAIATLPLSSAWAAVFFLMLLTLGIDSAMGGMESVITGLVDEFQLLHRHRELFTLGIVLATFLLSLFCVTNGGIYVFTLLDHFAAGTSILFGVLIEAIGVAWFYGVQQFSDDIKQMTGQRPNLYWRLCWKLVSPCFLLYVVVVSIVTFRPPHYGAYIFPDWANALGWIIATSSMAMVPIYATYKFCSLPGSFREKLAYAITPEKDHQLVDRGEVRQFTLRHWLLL
In short: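 Crude membrane fraction from rat corpus striatum homogenate. Nonspecific binding defined with 30 μM methylphenidate. Each agent tested at six concentrations in duplicate. Concentration-inhibition curves computer-fit for IC50 ± SEM, converted to Ki = IC50/(1 + [L/Kd]).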

[5] = system: Rattus norvegicus; test: The compound was evaluated for its behavioral activity i.e., locomotor arousal in rat for a dose of 0.3 mg/kg in time interval of 1 hour; assay type: functional; in short: as §1
[6] = system: Rattus norvegicus; test: The compound was evaluated for its behavioral activity i.e., locomotor arousal in rat for a dose of 0.3 mg/kg in time interval of 2 hours; assay type: functional; in short: as §1
[7] = system: Rattus norvegicus; test: The compound was evaluated for its behavioral activity i.e., locomotor arousal in rat for a dose of 0.3 mg/kg in time interval of 3 hours; assay type: functional; in short: as §1
[8] = system: Rattus norvegicus; test: The compound was evaluated for its behavioral activity i.e., locomotor arousal in rat for a dose of 3 mg/kg in time interval of 1 hour; assay type: functional; in short: as §1
[9] = system: Rattus norvegicus; test: The compound was evaluated for its behavioral activity i.e., locomotor arousal in rat for a dose of 3 mg/kg in time interval of 2 hours; assay type: functional; in short: as §1
[10] = system: Rattus norvegicus; test: The compound was evaluated for its behavioral activity i.e., locomotor arousal in rat for a dose of 3 mg/kg in time interval of 3 hours; assay type: functional; in short: as §1
[11] = system: Rattus norvegicus; test: The compound was evaluated for its behavioral activity i.e., locomotor arousal in rat for a dose of 1 mg/kg in time interval of 3 hours, expressed as mean =/- SEM activity; assay type: functional; in short: as §1

| Compound | Count/h [1] | Count/h [2] | Ki [4] [nM] | Count/h [8] | Count/h [9] | other results |
| --- | --- | --- | --- | --- | --- | --- |
| COC(=O)[C@H]1C(c2ccc(I)cc2)C[C@H]2CCC1N2C (stereo partly drawn) | <6820 | <9990 | 1.4 |  |  | Count/h [3]: <9710 |
| CC(C)OC(=O)[C@@H]1C2CC[C@H](C[C@@H]1c1ccc(I)cc1)N2CCF |  |  | 4.4 |  |  |  |
| CC(C)OC(=O)[C@@H]1C2CC[C@H](C[C@@H]1c1ccc(I)cc1)N2CCCF |  |  | 1.2 |  |  |  |
| COC(=O)[C@H]1C(c2ccc(I)cc2)C[C@H]2CCC1N2CCCF (stereo partly drawn) | <1943 | <1071 | 3.5 | <3791 | <2109 | Count/h [5]: 759; Count/h [6]: 403; Count/h [7]: 210; Count/h [3]: <325; Count/h [10]: <1410 |
| COC(=O)[C@H]1C(c2ccc(I)cc2)C[C@H]2CCC1N2CCF (stereo partly drawn) | <4180 | <4200 | 4 | <6898 | <7796 | Count/h [5]: <2030; Count/h [6]: <2945; Count/h [7]: <3459; Count/h [11]: <4400; Count/h [10]: <7562 |
| COC(=O)[C@@H]1C2CC[C@@H](C[C@@H]1OC(=O)c1ccccc1)N2C (single isomer, unassigned) [COCAINE] | <14940 | <1960 |  | <15710 | <712 |  |
| (2S,5R)-8-(2-Fluoro-ethyl)-3-(4-trimethylstannanyl-phenyl)-8-aza-bicyclo[3.2.1]octane-2-carboxylic acid methyl ester |  |  | > 10000 |  |  |  |
| (2S,5R)-8-(3-Fluoro-propyl)-3-(4-trimethylstannanyl-phenyl)-8-aza-bicyclo[3.2.1]octane-2-carboxylic acid isopropyl ester |  |  | > 10000 |  |  |  |
| (2S,5R)-8-(3-Fluoro-propyl)-3-(4-trimethylstannanyl-phenyl)-8-aza-bicyclo[3.2.1]octane-2-carboxylic acid methyl ester |  |  | > 10000 |  |  |  |
